Hits are enriched below; roughly 3.1% of the tested compounds scored in any of these assays.
PolyA inhibitor: polyadenylation inhibitors in yeast reporter cells, primary screen, luminescence, S. cerevisiae | S. cerevisiae SKY197-pL101 polyadenylation reporter, beta-gal luminescence; efflux-impaired pdr1/pdr3 knockout yeast; score 100 = 6 SD above DMSO | activity score, % at 12 µM | 300,000 tested, 0.02% active;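 active = lowest replicate activity score at least 50, where 100 means six control SD above control mean; inconclusive = lowest score under 50 but half or more replicates reach 50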;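 note: yeast exposed to compound for 9 h at 30 °C; higher score means more reporter readthrough which indicates perturbed polyadenylation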
T cruzi repl: inhibitors of intracellular T. cruzi growth, primary screen, luminescence, NIH3T3 host cells; T. cruzi beta-gal in NIH3T3, 90 h; 300,000 tested, 1.4% active; inhibition, % (test concentration not listed);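 active = mean inhibition across valid replicates above about 55%, limit read from the data; inconclusive = mean below that limit but half or more replicates reach it; inactive = mean below it, under half of replicates reach it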;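 note: signal also drops with host cell toxicity which is not excluded here; 0% = plate median of DMSO wells and 100% = zero luminescence signal; higher percent means less beta-gal luminescence so fewer parasites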
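Incubation – ≥90 h infection period, 3 h prior cell attachment · System – NIH/3T3 fibroblasts plus reporter T. cruzi · Doses – compound pinned at 50 nL/well, DMSO · Read-out basis – percent inhibition of parasite-derived β-gal signal · Signal – luminescent β-galactosidase signal after 60 min lysis · Also added – 5000 T. cruzi trypomastigotes/well · Medium – Low-serum DMEM with 2% FBS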
CSC inhib: cancer stem cell viability inhibitors, primary screen, luminescence; cancer stem cell-like cells viability; inhibition, % at 7.5 µM; 300,000 tested, 1.1% active; in the data active = inhibition above about 75%; inconclusive = no clear call, values can overlap the other calls; tested in HMLE shEcad cells
Beta cell apopt: inhibitors of cytokine-induced beta cell apoptosis, primary screen, luminescence | INS-1E cytokine-induced death, ATP luminescence, 48 h; percent of positive-control rescue, neutral wells zero | protection from apoptosis, % (concentration not given with the values) | 300,000 tested, 0.8% active;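 active = Every replicate reaches about 75%, or at least half do and their mean reaches it too, limit read from the data; inconclusive = At least half of replicates reach the limit but their mean does not; inactive = Under half of replicates reach the limit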;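 note: 0% = cytokine-treated negative control wells and 100% = positive control rescue; higher means more ATP so stronger rescue from cytokine killing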
Calb FLC: C. albicans growth inhibition with fluconazole, primary screen, CaCi-2 strain, Alamar Blue fluorescence; C. albicans CaCi-2 (fluconazole-resistant clinical isolate) + fluconazole, 48 h; growth inhibition, % (test concentration not listed); 300,000 tested, 0.57% active;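 active = growth inhibition above about 58% in most replicates, limit read from the data, passing the limit was not always enough; inconclusive = exactly half the replicates above a set limit; inactive = most replicates below a set limit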;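 note: all wells also contain fluconazole at 8 µg/ml as a sub-toxic cotreatment; 0% = median of DMSO wells and 100% = median of geldanamycin control wells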
HIF act: HIF pathway transcriptional activators, primary screen, cell-based, U2OS HRE-luciferase, luminescence; U2OS HRE-luciferase reporter; normalized: DMSO 0%, desferrioxamine 100%; activation, % at 7.5 µM (by protocol); 300,000 tested, 0.32% active; AID 1910, 2009;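 active = mean activation of at least 10% of the iron chelator positive control signal, with at least half of replicates also reaching 10%; inconclusive = mean and replicate majority disagree about reaching 10%; inactive = mean and most replicates under 10%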
The depositor's hits bear a star.

O=C(CN1CCCCCC1)Nc1ccccc1Oc1ccccc1 was read as PolyA inhibitor -11.8, T cruzi repl 5.6, CSC inhib 79.6*, Beta cell apopt 2.4, Calb FLC -1.5 and HIF act -0.6.
CCOC(=O)COc1ccc2ccccc2c1/C=C/[N+](=O)[O-] was read as PolyA inhibitor -30.7, T cruzi repl 10.9, CSC inhib -7.7, Beta cell apopt 106.1*, Calb FLC 66.4 and HIF act -7.2.
Cc1onc(-c2c(F)cccc2Cl)c1C(=O)NCc1ccc(F)cc1 was read as PolyA inhibitor -9.0, T cruzi repl -2.2, CSC inhib -4.7, Beta cell apopt -6.7, Calb FLC -7.8 and HIF act -0.2.
`Cc1ccc2oc(C(=O)N3CCN(Cc4ncccc4C)CC3)c(C)c2c1` gave PolyA inhibitor 26.2, T cruzi repl -3.4, CSC inhib -2.5, Beta cell apopt 2.6, Calb FLC 5.8 and HIF act 0.5.
Screening Nc1ccc(CSc2ccc(Cl)cc2)cc1 returned PolyA inhibitor -22.7, T cruzi repl 5.0, CSC inhib 2.6, Beta cell apopt -7.5, Calb FLC inconclusive and HIF act 0.4.
O=C(N/N=C/c1ccc(Cl)c([N+](=O)[O-])c1)c1cc(-c2ccccc2)nc2ccccc12 was read as PolyA inhibitor 6.1, T cruzi repl 4.3, CSC inhib 96.4*, Beta cell apopt 3.0, Calb FLC 11.0 and HIF act 0.6.
For COc1ccc(CN2CCNC(=O)C2CC(=O)N(C)CCCN2CCOCC2)cc1C (stereo not drawn) the results were PolyA inhibitor inconclusive, T cruzi repl -20.3, CSC inhib -4.9, Beta cell apopt -1.5, Calb FLC -9.2 and HIF act -0.1.
`Cc1cc(Nc2cccc([N+](=O)[O-])c2)c2cccc(C)c2n1` gave PolyA inhibitor -2.3, T cruzi repl 42.9, CSC inhib -7.3, Beta cell apopt 13.1, Calb FLC -11.3 and HIF act 0.0.
For COc1ccccc1C1=NOC(C)(c2nnc(Cc3ccccc3)o2)C1 (stereo not drawn) the results were PolyA inhibitor 6.9, T cruzi repl 2.2, CSC inhib -23.3, Beta cell apopt -6.3, Calb FLC -10.9 and HIF act 1.0.
O=C1c2ccccc2C(=O)c2c(Nc3ccc(CCO)cc3)ccc(O)c21 was read as PolyA inhibitor -17.6, T cruzi repl -1.2, CSC inhib 88.3*, Beta cell apopt 21.9, Calb FLC -5.2 and HIF act -14.8.
`Cc1ccc(NC(=O)Cn2c(O)c(N=NC(=O)c3cc4ccccc4cc3O)c3ccccc32)cc1` gave CSC inhib 98.5* and Beta cell apopt 102.5*.
Screening O=C1CC(=O)Nc2cc(S(=O)(=O)Nc3cccc(C(F)(F)F)c3)ccc2N1 returned PolyA inhibitor -20.0, T cruzi repl -11.0, CSC inhib -15.1, Beta cell apopt -9.4, Calb FLC -1.0 and HIF act -0.4.
Screening O=C(Nc1ccc(Oc2c(F)c(F)c(F)c(F)c2F)cc1)OC1CCN2Cc3ccccc3N=C12 (stereo not drawn) returned PolyA inhibitor -16.8, T cruzi repl 18.0, CSC inhib 103.5*, Beta cell apopt 71.0, Calb FLC -4.3 and HIF act -4.2.
`O=C(CCNC(=O)c1ccc([N+](=O)[O-])cc1)NCc1cccs1` gave CSC inhib -3.2 and Beta cell apopt 3.0.
`CCOc1cc(N2CCOCC2)c(OCC)cc1NC(=O)c1ccc(OC)cc1` gave PolyA inhibitor -8.1, T cruzi repl 14.6, CSC inhib -6.0, Beta cell apopt -5.0, Calb FLC -0.9 and HIF act -0.6.
CCOC(=O)c1c(NC(=O)CSc2nc3cc(Cl)ccc3c(=O)n2Cc2ccco2)sc(C(=O)N(C)C)c1C was read as PolyA inhibitor 21.6, T cruzi repl 61.0*, CSC inhib 52.3, Beta cell apopt 27.5, Calb FLC 5.1 and HIF act -0.4.
`COc1cccc(NC(=S)N(CCCN2CCCC2)Cc2cccn2Cc2ccc(Cl)cc2)c1` gave PolyA inhibitor -5.0, T cruzi repl 19.7, CSC inhib 34.8, Beta cell apopt 4.4, Calb FLC -3.3 and HIF act 0.2.
For CCN(CC)CCN(C(=O)c1ccc2c(c1)CCCC2)c1nc2ccc(C)cc2s1 the results were PolyA inhibitor -12.1, T cruzi repl 19.1, CSC inhib 25.4, Beta cell apopt -1.1, Calb FLC 3.4 and HIF act 0.7.
`COc1ccc(C2OC(=O)Cc3cc(OC)c(OC)cc32)cc1` (stereo not drawn) gave PolyA inhibitor -9.6, T cruzi repl 12.1, CSC inhib 12.1, Beta cell apopt -1.6, Calb FLC 6.8 and HIF act -0.5.
For CCOc1cc(/C=N/NC(=O)c2c(-c3ccccc3)noc2C)ccc1O the results were PolyA inhibitor 3.0, T cruzi repl -31.7, CSC inhib -6.8, Beta cell apopt -4.8, Calb FLC 20.7 and HIF act 100.4*.
For Cc1ccc(-c2csc(N3CCC(NS(=O)(=O)c4ccc5c(c4)OCCO5)CC3)n2)cc1 the results were PolyA inhibitor 8.4, T cruzi repl 19.6, CSC inhib -24.2, Beta cell apopt 96.8*, Calb FLC 8.2 and HIF act -0.8.
Cc1ccc(NC(=O)NC2CCCCC2)c(C)c1 was read as PolyA inhibitor 9.0, T cruzi repl -6.0, CSC inhib -8.8, Beta cell apopt -1.6, Calb FLC -11.5 and HIF act 0.2.
`CC(C)(C)c1ccc(-c2nc(C#N)c(NCCCn3ccnc3)o2)cc1` gave PolyA inhibitor 14.2, T cruzi repl 47.9, CSC inhib 88.0*, Beta cell apopt -0.6, Calb FLC 20.0 and HIF act -1.1.
`CCSc1nsc(NC(=O)Nc2cccc(F)c2)n1` gave PolyA inhibitor 1.5, T cruzi repl 41.6, CSC inhib 93.3*, Calb FLC -7.0 and HIF act 2.2.
For Oc1ccc(/C=N/Nc2nccnc2Cl)c(O)c1 the results were PolyA inhibitor 13.5, T cruzi repl 59.0*, CSC inhib 95.3*, Beta cell apopt 75.2*, Calb FLC 41.9 and HIF act 2.2.

Screens deposited in PubChem BioAssay by Broad Institute.
